According to PMC9112330 (ACS Infectious Diseases, 2022):

Test: In vivo fluorescence bioimaging / biodistribution
Parameters: species or system mouse
Details: n = 2
Method in brief: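 AF680 was attached through a cysteine inserted between the PNA and the dendron, by maleimide coupling. Two NMRI-nu mice received 200 μL of 10 μM labelled conjugate. Under 2% isoflurane, epifluorescence was imaged at 675/720 nm from pre-injection to 48 h, followed by an ex vivo organ scan. Body and kidney ROI signals were expressed as % of initial signal (Y0, from linear regression of the first three points), and half-life came from one-phase decay fit.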

Substance: H-(Gbu)8-(DAB)4-(DAB)2-DAB-Cys(AF680)-CTCATACTCT-NH2 [AF680-PNA4897]
- organ accumulation of remaining fluorescence (ex vivo scan of excised organs 48 h post i.v. administration): accumulated predominantly in the kidney and in the liver
- time to distribution in the whole body (i.v. tail vein, 200 μL of 10 μM, nude mice, near-IR fluorescence imaging): < 5 min
